Reference: ChEMBL document CHEMBL5532695, “4-Trifluoromethyl bithiazoles as broad-spectrum antimicrobial agents for virus-related bacterial infections or co-infections” (RSC Med Chem, 2024)

System: not listed separately
Assay: Cytotoxicity against human HeLa cells assessed as reduction in cell viability by MTT assay
Assay type: toxicity, cell-based
Details: not given; call rule not given here
Method in brief: (§1)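 MTT viability on HeLa or VeroE6 cells, run in parallel with the antiviral assays. CC50 from variable-slope sigmoidal dose–response regression.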

Structure (SMILES)	CC50 [µM]
CC(C)(C)C(=O)Nc1nc(C(F)(F)F)c(-c2csc(Nc3cc(C(=O)O)cc(C(F)(F)F)c3)n2)s1	> 50

System: not listed separately
Assay: Cytotoxicity against african green monkey Vero E6 cells assessed as reduction in cell viability by MTT assay
Assay type: toxicity, cell-based
Details: chlorocebus sabaeus, Vero E6 cells (Vero C1008)
Method in brief: as §1

Structure (SMILES)	CC50 [µM]
CC(C)(C)C(=O)Nc1nc(C(F)(F)F)c(-c2csc(Nc3cc(C(=O)O)cc(C(F)(F)F)c3)n2)s1	> 50

System: Bacillus subtilis
Assay: Antibacterial activity against Bacillus subtilis ATCC 6633 assessed as reduction in microbial growth measured after 18 hrs by CLSI based broth microdilution method
Assay type: functional
Details: not given
Method in brief: (§2)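 MIC by CLSI broth microdilution in Mueller–Hinton medium, triplicate. Inoculum 5 × 10^4 CFU per well. Compounds taken up in DMSO (50 mg mL−1 stock) and diluted in medium. Read after 18 h at 35 ± 2 °C.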

Structure (SMILES)	MIC [µg/mL]
CC(C)(C)C(=O)Nc1nc(C(F)(F)F)c(-c2csc(Nc3cc(C(=O)O)cc(C(F)(F)F)c3)n2)s1	16

System: Bacillus subtilis
Assay: Bactericidal activity against Bacillus subtilis ATCC 6633 assessed as reduction in microbial growth measured after 18 hrs by CLSI based broth microdilution method
Assay type: functional
Details: not given
Method in brief: (§3)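 MBC by CLSI broth microdilution in Mueller–Hinton medium, triplicate. Inoculum 5 × 10^4 CFU per well. Read after 18 h at 35 ± 2 °C.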

Structure (SMILES)	MBC [µg/mL]
CC(C)(C)C(=O)Nc1nc(C(F)(F)F)c(-c2csc(Nc3cc(C(=O)O)cc(C(F)(F)F)c3)n2)s1	16

System: Enterococcus faecalis
Assay: Antibacterial activity against Enterococcus faecalis ATCC 29212 assessed as reduction in microbial growth measured after 18 hrs by CLSI based broth microdilution method
Assay type: functional
Details: not given
Method in brief: as §2

Structure (SMILES)	MIC [µg/mL]
CC(C)(C)C(=O)Nc1nc(C(F)(F)F)c(-c2csc(Nc3cc(C(=O)O)cc(C(F)(F)F)c3)n2)s1	32

System: Enterococcus faecalis
Assay: Bactericidal activity against Enterococcus faecalis ATCC 29212 assessed as reduction in microbial growth measured after 18 hrs by CLSI based broth microdilution method
Assay type: functional
Details: not given
Method in brief: as §3

Structure (SMILES)	MBC [µg/mL]
CC(C)(C)C(=O)Nc1nc(C(F)(F)F)c(-c2csc(Nc3cc(C(=O)O)cc(C(F)(F)F)c3)n2)s1	> 32

System: Streptococcus pyogenes
Assay: Antibacterial activity against Streptococcus pyogenes ATCC 12344 assessed as reduction in microbial growth measured after 18 hrs by CLSI based broth microdilution method
Assay type: functional
Details: not given
Method in brief: as §2

Structure (SMILES)	MIC [µg/mL]
CC(C)(C)C(=O)Nc1nc(C(F)(F)F)c(-c2csc(Nc3cc(C(=O)O)cc(C(F)(F)F)c3)n2)s1	4

System: Streptococcus pyogenes
Assay: Bactericidal activity against Streptococcus pyogenes ATCC 12344 assessed as reduction in microbial growth measured after 18 hrs by CLSI based broth microdilution method
Assay type: functional
Details: not given
Method in brief: as §3

Structure (SMILES)	MBC [µg/mL]
CC(C)(C)C(=O)Nc1nc(C(F)(F)F)c(-c2csc(Nc3cc(C(=O)O)cc(C(F)(F)F)c3)n2)s1	4

System: Staphylococcus aureus
Assay: Antibacterial activity against Staphylococcus aureus ATCC 25923 assessed as reduction in microbial growth measured after 18 hrs by CLSI based broth microdilution method
Assay type: functional
Details: not given
Method in brief: as §2

Structure (SMILES)	MIC [µg/mL]
CC(C)(C)C(=O)Nc1nc(C(F)(F)F)c(-c2csc(Nc3cc(C(=O)O)cc(C(F)(F)F)c3)n2)s1	16

System: Staphylococcus aureus
Assay: Bactericidal activity against Staphylococcus aureus ATCC 25923 assessed as reduction in microbial growth measured after 18 hrs by CLSI based broth microdilution method
Assay type: functional
Details: not given
Method in brief: as §3

Structure (SMILES)	MBC [µg/mL]
CC(C)(C)C(=O)Nc1nc(C(F)(F)F)c(-c2csc(Nc3cc(C(=O)O)cc(C(F)(F)F)c3)n2)s1	< 32

System: Escherichia coli
Assay: Synergistic antibacterial activity against Escherichia coli CCUGT incubated for 18 to 24 hrs in presence of colistin by broth microdilution method
Assay type: functional
Details: time 18-24 hrs

Structure (SMILES)	MAC [µg/mL]
CC(C)(C)C(=O)Nc1nc(C(F)(F)F)c(-c2csc(Nc3cc(C(=O)O)cc(C(F)(F)F)c3)n2)s1	>64

System: Klebsiella pneumoniae
Assay: Synergistic antibacterial activity against Klebsiella pneumoniae ATCC 13833 incubated for 18 to 24 hrs in presence of colistin by broth microdilution method
Assay type: functional
Details: time 18-24 hrs

Structure (SMILES)	MAC [µg/mL]
CC(C)(C)C(=O)Nc1nc(C(F)(F)F)c(-c2csc(Nc3cc(C(=O)O)cc(C(F)(F)F)c3)n2)s1	>64

System: Acinetobacter baumannii
Assay: Synergistic antibacterial activity against Acinetobacter baumannii ATCC 17978 incubated for 18 to 24 hrs in presence of colistin by broth microdilution method
Assay type: functional
Details: time 18-24 hrs

Structure (SMILES)	MAC [µg/mL]
CC(C)(C)C(=O)Nc1nc(C(F)(F)F)c(-c2csc(Nc3cc(C(=O)O)cc(C(F)(F)F)c3)n2)s1	>64

System: Pseudomonas aeruginosa
Assay: Synergistic antibacterial activity against Pseudomonas aeruginosa ATCC 27853 incubated for 18 to 24 hrs in presence of colistin by broth microdilution method
Assay type: functional
Details: time 18-24 hrs

Structure (SMILES)	MAC [µg/mL]
CC(C)(C)C(=O)Nc1nc(C(F)(F)F)c(-c2csc(Nc3cc(C(=O)O)cc(C(F)(F)F)c3)n2)s1	>64

System: Staphylococcus aureus
Assay: Antibacterial activity against methicillin-resistant Staphylococcus aureus ATCC 43300 assessed as reduction in microbial growth measured after 18 hrs by CLSI based broth microdilution method
Assay type: functional
Details: not given
Method in brief: (§4)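 Gram-positive clinical isolates; compounds dissolved in DMSO (50 mg mL−1 stock) and diluted in medium; MIC by CLSI broth microdilution in Mueller–Hinton medium, inoculum 5 × 10^4 CFU per well, read after 18 h at 35 ± 2 °C; triplicate.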

Structure (SMILES)	MIC [µg/mL]
CC(C)(C)C(=O)Nc1nc(C(F)(F)F)c(-c2csc(Nc3cc(C(=O)O)cc(C(F)(F)F)c3)n2)s1	8

System: Staphylococcus aureus
Assay: Bactericidal activity against methicillin-resistant Staphylococcus aureus ATCC 43300 assessed as reduction in microbial growth measured after 18 hrs by CLSI based broth microdilution method
Assay type: functional
Details: not given

Structure (SMILES)	MBC [µg/mL]
CC(C)(C)C(=O)Nc1nc(C(F)(F)F)c(-c2csc(Nc3cc(C(=O)O)cc(C(F)(F)F)c3)n2)s1	> 64

System: Staphylococcus warneri
Assay: Antibacterial activity against oxacillin-resistant Staphylococcus warneri SI-5/2011 assessed as reduction in microbial growth measured after 18 hrs by CLSI based broth microdilution method
Assay type: functional
Details: not given
Method in brief: as §4

Structure (SMILES)	MIC [µg/mL]
CC(C)(C)C(=O)Nc1nc(C(F)(F)F)c(-c2csc(Nc3cc(C(=O)O)cc(C(F)(F)F)c3)n2)s1	16

System: Staphylococcus warneri
Assay: Bactericidal activity against oxacillin-resistant Staphylococcus warneri SI-5/2011 assessed as reduction in microbial growth measured after 18 hrs by CLSI based broth microdilution method
Assay type: functional
Details: not given

Structure (SMILES)	MBC [µg/mL]
CC(C)(C)C(=O)Nc1nc(C(F)(F)F)c(-c2csc(Nc3cc(C(=O)O)cc(C(F)(F)F)c3)n2)s1	> 64

System: Staphylococcus haemolyticus
Assay: Antibacterial activity against oxacillin-resistant Staphylococcus haemolyticus SI-6/2011 assessed as reduction in microbial growth measured after 18 hrs by CLSI based broth microdilution method
Assay type: functional
Details: not given
Method in brief: as §4

Structure (SMILES)	MIC [µg/mL]
CC(C)(C)C(=O)Nc1nc(C(F)(F)F)c(-c2csc(Nc3cc(C(=O)O)cc(C(F)(F)F)c3)n2)s1	16

System: Staphylococcus haemolyticus
Assay: Bactericidal activity against oxacillin-resistant Staphylococcus haemolyticus SI-6/2011 assessed as reduction in microbial growth measured after 18 hrs by CLSI based broth microdilution method
Assay type: functional
Details: not given

Structure (SMILES)	MBC [µg/mL]
CC(C)(C)C(=O)Nc1nc(C(F)(F)F)c(-c2csc(Nc3cc(C(=O)O)cc(C(F)(F)F)c3)n2)s1	> 64

System: Staphylococcus epidermidis
Assay: Antibacterial activity against linezolid-resistant Staphylococcus epidermidis SI-1266 assessed as reduction in microbial growth measured after 18 hrs by CLSI based broth microdilution method
Assay type: functional
Details: not given
Method in brief: as §4

Structure (SMILES)	MIC [µg/mL]
CC(C)(C)C(=O)Nc1nc(C(F)(F)F)c(-c2csc(Nc3cc(C(=O)O)cc(C(F)(F)F)c3)n2)s1	16

System: Staphylococcus epidermidis
Assay: Bactericidal activity against linezolid-resistant Staphylococcus epidermidis SI-1266 assessed as reduction in microbial growth measured after 18 hrs by CLSI based broth microdilution method
Assay type: functional
Details: not given

Structure (SMILES)	MBC [µg/mL]
CC(C)(C)C(=O)Nc1nc(C(F)(F)F)c(-c2csc(Nc3cc(C(=O)O)cc(C(F)(F)F)c3)n2)s1	64

System: Enterococcus faecium
Assay: Antibacterial activity against Vancomycin/teicoplanin resistant Enterococcus faecium SI-759 assessed as reduction in microbial growth measured after 18 hrs by CLSI based broth microdilution method
Assay type: functional
Details: not given
Method in brief: as §4

Structure (SMILES)	MIC [µg/mL]
CC(C)(C)C(=O)Nc1nc(C(F)(F)F)c(-c2csc(Nc3cc(C(=O)O)cc(C(F)(F)F)c3)n2)s1	16

System: Enterococcus faecium
Assay: Bactericidal activity against Vancomycin/teicoplanin resistant Enterococcus faecium SI-759 assessed as reduction in microbial growth measured after 18 hrs by CLSI based broth microdilution method
Assay type: functional
Details: not given

Structure (SMILES)	MBC [µg/mL]
CC(C)(C)C(=O)Nc1nc(C(F)(F)F)c(-c2csc(Nc3cc(C(=O)O)cc(C(F)(F)F)c3)n2)s1	> 64

System: Enterococcus faecium
Assay: Antibacterial activity against Vancomycin resistant Enterococcus faecium SI-1831 assessed as reduction in microbial growth measured after 18 hrs by CLSI based broth microdilution method
Assay type: functional
Details: not given
Method in brief: as §4

Structure (SMILES)	MIC [µg/mL]
CC(C)(C)C(=O)Nc1nc(C(F)(F)F)c(-c2csc(Nc3cc(C(=O)O)cc(C(F)(F)F)c3)n2)s1	16

System: Enterococcus faecium
Assay: Bactericidal activity against Vancomycin resistant Enterococcus faecium SI-1831 assessed as reduction in microbial growth measured after 18 hrs by CLSI based broth microdilution method
Assay type: functional
Details: not given

Structure (SMILES)	MBC [µg/mL]
CC(C)(C)C(=O)Nc1nc(C(F)(F)F)c(-c2csc(Nc3cc(C(=O)O)cc(C(F)(F)F)c3)n2)s1	> 64

System: Enterococcus faecium
Assay: Antibacterial activity against Vancomycin resistant Enterococcus faecium SI-3856B assessed as reduction in microbial growth measured after 18 hrs by CLSI based broth microdilution method
Assay type: functional
Details: not given
Method in brief: as §4

Structure (SMILES)	MIC [µg/mL]
CC(C)(C)C(=O)Nc1nc(C(F)(F)F)c(-c2csc(Nc3cc(C(=O)O)cc(C(F)(F)F)c3)n2)s1	32

System: Enterococcus faecium
Assay: Bactericidal activity against Vancomycin resistant Enterococcus faecium SI-3856B assessed as reduction in microbial growth measured after 18 hrs by CLSI based broth microdilution method
Assay type: functional
Details: not given

Structure (SMILES)	MBC [µg/mL]
CC(C)(C)C(=O)Nc1nc(C(F)(F)F)c(-c2csc(Nc3cc(C(=O)O)cc(C(F)(F)F)c3)n2)s1	> 64

System: Zika virus
Assay: not given
Details: vero e6

Structure (SMILES)	IC50
CC(C)(C)C(=O)Nc1nc(C(F)(F)F)c(-c2csc(Nc3cc(C(=O)O)cc(C(F)(F)F)c3)n2)s1	Not Active

System: rhinovirus A16
Assay: microbe, parasite or virus in culture
Details: Rhinovirus A, HeLa, 48 h

Structure (SMILES)	IC50 [µM]
CC(C)(C)C(=O)Nc1nc(C(F)(F)F)c(-c2csc(Nc3cc(C(=O)O)cc(C(F)(F)F)c3)n2)s1	9.52

System: enterovirus D68
Assay: microbe, parasite or virus in culture
Details: Enterovirus D, HeLa, 48 h

Structure (SMILES)	IC50 [µM]
CC(C)(C)C(=O)Nc1nc(C(F)(F)F)c(-c2csc(Nc3cc(C(=O)O)cc(C(F)(F)F)c3)n2)s1	4.18
